# High-throughput results from PubChem.
# H69AR inhibit: blocks growth of human H69AR lung tumor cells; H69AR lung tumor viability, ATP luminescence, 72 h; active compounds read low; viability, % at 10 µM; 85,000 tested, 6% active; AID 598;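 active = viability at or below 40%; inactive = viability above 40%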;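 note: multidrug resistant small cell line overexpressing MRP-1 efflux transporter; 100% = mean luminescence of untreated control wells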
# Lung fibro prol: blocks proliferation of human lung fibroblasts. LL 47 human lung fibroblast viability, ATP luminescence; active compounds read low. viability, % at 10 µM. 85,000 tested, 1.1% active;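 active = viability at or below 50% in the single dose screen; inactive = viability above 50%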;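 note: compound exposure lasted 72 h before the ATP readout; 100% = median luminescence of untreated cell-only wells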
#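 Material: Human LL 47 lung fibroblast cells | Input: 1,150 cells/well | Buffer or medium: IMEM plus 15% FBS | Compound dosing: 0.1% DMSO in all compound wells | Times: Overnight cell rest, 72 h compound treatment at 37 °C | Signal: CellTiter-Glo luminescence measuring cellular ATP | Measure: % viability versus median cells-only luminescence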
# PTEN del growth: PTEN-deleted cell growth suppression; viability, % at 10 µM; HCT116 PTEN-null viability, CellTiter-Glo, 60 h; active compounds read low; 140,000 tested, 1.2% active;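 active = viability at or below a set limit, 4 SD under the median of all tested compounds, cut at about 3.7% in these data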;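 note: PTEN knockout HCT116 line with beta catenin targeted HCT116 as companion control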
# HCT116 bCat-KO: beta-catenin-lacking colon tumor cell growth suppression | HCT116 beta-catenin knockout viability, CellTiter-Glo, 60 h; active compounds read low | viability, % at 10 µM | 140,000 tested, 1.5% active | AID 818;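 active = viability at or under a set limit, the compound median less 4 SD, cut at about 6% in these data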;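 note: 0% = Hyamine 1622 control at 20 µM and 100% = untreated cell control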
# HUVEC prolif 384: blocks proliferation of human endothelial cells; 86,000 tested, 1.1% active; HUVEC proliferation, CellTiter-Glo luminescence, 72 h; active compounds read low; viability, % at 10 µM (by protocol); AID 648;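 active = viability at or below 30%; inactive = viability above 30%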;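 note: 100% = median luminescence of DMSO-only cell control wells on each plate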
# * hit, by the source's call; · = not tested or not shown. This excerpt belongs to a sample that is enriched for hits.
SMILES,H69AR inhibit,Lung fibro prol,PTEN del growth,HCT116 bCat-KO,HUVEC prolif 384
Cc1ccc(SCC(=O)N2CCOCC2)cc1,·,·,99,91,·
N=c1n(Cc2ccccc2)c2ccccc2n1CC(O)COc1ccccc1 (centres undefined),15*,57,1.2*,0.9*,98
Cn1c(C2CCCN2C(=O)OC(C)(C)C)n[nH]c1=S (centres undefined),1.8*,92,107,88,96
NC(=O)CSc1nnc(CCc2nc3ccccc3[nH]2)n1-c1ccccc1,92,100,·,·,101
Cc1ccccc1Sc1ncnc2onc(C)c12,43,96,83,82,81
Nc1nc(SCC(=O)Nc2ccccc2Oc2ccccc2)n[nH]1,·,·,90,90,·
CCCCNCc1cc(Br)c(OCc2cccs2)c(OC)c1,·,·,1.3*,1.4*,·
C=C(C)COc1ccc(-c2ncncc2Oc2ccc(OC)cc2)c(O)c1,48,98,87,85,89
CCOc1ccc(S(=O)(=O)Nc2cccc(OC)c2)cc1,38*,95,71,74,88
CC(=NCCN1CCN(C(=S)Nc2ccccc2)CC1)C1=C(O)CC(C)(C)CC1=O,·,·,81,95,·
CS(=O)(=O)N1CCN(c2ccc([N+](=O)[O-])c(NCc3ccc(Cl)cc3)c2)CC1,·,·,6,2.2*,·
Clc1ccc(C2=Nn3c(nnc3-c3n[nH]c4c3CCC4)SC2)cc1,15*,53,17,16,57
CC1=C(C(=O)OC(C)(C)C)C(c2cccs2)NC(=O)N1 (centres undefined),·,·,93,90,·
Nc1cc(Br)c(N)c(Br)c1,23*,97,98,94,92
CCCC(=O)Nc1cccc(-c2nc3ccccc3o2)c1,100,97,95,93,98
Cc1ccc(S(=O)(=O)n2c3ccc(F)cc3c3nc(C)sc32)cc1,·,·,80,72,·
O=C(Nc1ccc(N2CCN(C(=O)c3ccccc3)CC2)cc1)c1cc2ccccc2o1,83,86,17,5.6*,100
CCOC(=O)c1[nH]c(C)c(C(=O)Nc2ccccc2F)c1C,23*,64,20,23,56
CCOC(=O)c1c(NC(=O)CN2C(=O)NC(C)(c3ccc(OC(F)F)cc3)C2=O)sc(C)c1C (centres undefined),·,·,70,78,·
O=C(CSc1nnc(-c2ccco2)c(-c2ccco2)n1)Nc1ccccc1,71,95,95,90,95
O=C(CSc1ccc(-c2ccc(Cl)cc2)nn1)Nc1ccc2c(c1)OCCO2,·,·,88,83,·
COc1ccc(OC)c(S(=O)(=O)Nc2ccccc2C(F)(F)F)c1,105,96,101,101,82
COc1cc(CNC2CCCC2)cc(Cl)c1OCc1ccccc1Cl,·,·,1.6*,1.2*,·
CCOC(=O)c1cccc2c1-c1ccccc1/C2=N/O,28*,89,95,100,14*
Clc1ccc(-c2ccc(-c3nn4c(-c5ccco5)nnc4s3)o2)cc1,26*,89,·,·,83
SMILES,H69AR inhibit,Lung fibro prol,PTEN del growth,HCT116 bCat-KO,HUVEC prolif 384
CC(=O)C1=C(C)NC(SCC(=O)c2ccc(Cl)cc2)=C(C#N)C1c1ccco1 (centres undefined),29*,·,49,55,63
COCCCNC(=O)C12CCC(C)(C(=O)C1)C2(C)C (centres undefined),84,105,99,83,101
Cc1ccc(-n2c(C)c3c(C)nnc(C)c3c2C)cc1C,32*,93,8,4.0*,102
CC1CCN(C(=O)COC(=O)[C@H](C)NS(=O)(=O)/C=C/c2ccccc2)CC1,105,93,96,98,96
O=c1c2cccnc2[nH]c(=S)n1CCC1=CCCCC1,38*,77,69,57,74
CC1(C)CC(=O)C2=C(C1)c1c(ccc3ccccc13)NC2c1ccc(Br)o1 (centres undefined),33*,97,72,59,67
O=C(Nn1c(C2CCCCC2)nc2ccccc2c1=O)c1ccc([N+](=O)[O-])cc1Cl,·,·,93,99,·
CC1(C)C([N+](=O)[O-])C(c2ccc(Cl)cc2)NC(c2ccc(Cl)cc2)C1[N+](=O)[O-] (centres undefined),·,·,63,59,·
COc1ccccc1-c1c(C)nn2c(N3CCCCCC3)cc(C)nc12,·,·,3.2*,2.6*,·
O=C(Nc1nnc(-c2ccccc2)o1)c1cc(Cl)sc1Cl,·,·,88,86,·
COC(=O)C1CCN(c2nc3ccccc3nc2C(C#N)C(=O)NCCc2ccccc2)CC1 (centres undefined),57,82,74,66,64
C=C(C)COc1ccc(-c2nc(N)nc(C)c2Oc2ccccc2OC)c(O)c1,77,89,87,86,94
CCN1C/C(=C\c2cccc([N+](=O)[O-])c2)C(=O)/C(=C/c2cccc([N+](=O)[O-])c2)C1,·,·,1.4*,1.6*,·
COc1ccc(-c2cc(C(=O)Nc3c(C)nn(Cc4ccc(Cl)cc4)c3C)no2)cc1,16*,54,70,70,42
CC(=O)Nc1cccc(C(=O)/C=C/c2ccc(/C=C/C(=O)c3cccc(NC(C)=O)c3)cc2)c1,·,·,1.8*,4.2*,·
CCCN(CCC)S(=O)(=O)c1ccc(C(=O)NNc2nc(-c3ccccc3)c3cc(Br)ccc3n2)cc1,·,·,66,80,·
CCOC(=O)C/C(C)=N/NC(=O)C1CC1(c1ccccc1)c1ccccc1 (centres undefined),·,·,87,82,·
Cn1c(SCC(=O)N2CCc3ccccc32)nnc1-c1ccc(S(=O)(=O)N2CCCC2)cc1,·,·,91,93,·
CN(C)CCN(C(=O)/C=C/c1cccs1)c1nc2c(F)cc(F)cc2s1,·,·,2.0*,1.6*,·
COc1cccc(-c2nnc(NC(=O)c3ccc(S(=O)(=O)N4CCOCC4)cc3)o2)c1,20*,69,14,15,15*
O=S(=O)(Cc1ccccc1)N1CCc2ccccc21,28*,96,44,60,77
O=C(CSc1nc(-c2ccco2)cc(C(F)(F)F)n1)NC1CCCC1,90,94,91,95,100
O=C(COC(=O)c1cc(-c2cccs2)nc2ccccc12)NCc1ccco1,89,103,104,97,92
O=C(/C=C/c1cccc([N+](=O)[O-])c1)Nc1ccc(NC(=O)c2cccs2)cc1,·,·,51,56,·
CCCn1c(N2CCN(CC(=O)NCc3cccs3)CC2)nc2ccccc21,38*,99,83,93,102
CCc1ccc(OC(C)c2nnc(SCC(=O)Nc3ncccc3C)n2C)cc1 (centres undefined),·,·,95,89,·
Cc1c(-c2nc(N)nc(Nc3ccccc3F)n2)oc2ccccc12,20*,78,67,64,79
O=C(Oc1ccccc1/C=C\C(=O)c1cc2ccccc2o1)c1cccc(F)c1,·,·,1.3*,5.9*,·
Cc1ccc(N2C(=O)CC(Sc3nc4ccccc4o3)C2=O)cc1Cl (centres undefined),·,·,107,89,·
Cc1nn(-c2ccccc2)c(Cl)c1C1C(C#N)=C(N)OC2=C1C(=O)CC(C)(C)C2 (centres undefined),8.8*,71,74,74,55
